Consider 15 compounds from ChEMBL document CHEMBL1147152, “Radiolabeled phenethylguanidines: novel imaging agents for cardiac sympathetic neurons and adrenergic tumors” (J Med Chem, 2007).

One series has as its system Heart. Briefly: Neuronal drug uptake rate in isolated Sprague-Dawley rat heart. The format is ADME, tissue-based. In outline: (§1)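 Isolated working rat heart perfused with Krebs-Henseleit bicarbonate buffer plus 5 mM glucose, gassed 95% O₂/5% CO₂, with 54 μM corticosterone to block uptake-2. After 30 min stabilization, 10 min constant infusion of ¹¹C tracer (2.0-12.0 μCi/mL perfusate), then 120 min washout. Whole-heart activity read by coincidence CsF detectors and converted to apparent distribution volume. K_up (mL/min/g wet) taken as the linear slope of the 1-4 min infusion data. Clearance half-time (hr) from multi-exponential fit of the washout phase.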

A short description of series [1]: Drug clearance rate in isolated Sprague-Dawley rat heart. The format is ADME, tissue-based. Put shortly: as §1
Series [2] can be described thus: Biodistribution in left ventricle of Sprague-Dawley rat at 50 to 350 uCi, iv. The series is classed as ADME, organism-based, Heart left ventricle. As to conditions: in vivo.
In another series the test system is Lung. Briefly: Biodistribution in lung of Sprague-Dawley rat at 50 to 350 uCi, iv. The format is ADME, organism-based. As to conditions: in vivo.
A further series deals with Liver. The series is described as follows: Biodistribution in liver of Sprague-Dawley rat at 50 to 350 uCi, iv. The format is ADME, organism-based. As to conditions: in vivo.
The test system of another series is Spleen. Briefly: Biodistribution in spleen of Sprague-Dawley rat at 50 to 350 uCi, iv. The series is classed as ADME, organism-based. As to conditions: in vivo.
The test system of the next series is Muscle tissue. Briefly: Biodistribution in muscle of Sprague-Dawley rat at 50 to 350 uCi, iv. As to conditions: in vivo. The format is ADME, organism-based.
For the next series, the system named is Adrenal medulla. The series is described as follows: Biodistribution in adrenal medulla of Sprague-Dawley rat at 50 to 350 uCi, iv. The format is ADME, organism-based. As to conditions: in vivo.
For the next series, the system named is Blood. Briefly: Biodistribution in blood of Sprague-Dawley rat at 50 to 350 uCi, iv. The format is ADME, organism-based. As to conditions: in vivo.
Series [3] in a line: Ratio of drug level in heart to blood in macaque rhesus monkey at 5.4 mCi, iv. The format is ADME, organism-based, Macaca mulatta. Put shortly: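 Rhesus monkey PET: 5.4 mCi of the [¹¹C] tracer, given as an intravenous bolus via catheter to a 5.3 kg animal. Images were reconstructed by OSEM/3D-MAP, and tissue ratios were taken from the dynamic myocardial kinetics.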
The test system of series [4] is PC-12. The series is described as follows: Drug uptake in heart of rat PC12 cells xenografted BALB/c nu/nu mouse at 0.34 mCi at 60 mins. As to conditions: in vivo, 1 h.
Series [5] deals with PC-12. Briefly: Drug uptake in tumor of rat PC12 cells xenografted BALB/c nu/nu mouse at 0.34 mCi within 10 mins. To be noted: in vivo.
Series [6] deals with Rhesus monkey. Briefly: Ratio of drug level in heart to liver in macaque rhesus monkey at 4.9 mCi, iv. The format is ADME, organism-based, Macaca mulatta. To be noted: in vivo.
The nature of series [7]: Ratio of drug level in heart to blood in macaque rhesus monkey at 4.8 mCi, iv. The format is ADME, organism-based, Macaca mulatta.
The subject of series [8] is Rhesus monkey. Briefly: Ratio of drug level in heart to liver in macaque rhesus monkey at 4.8 mCi, iv. The format is ADME, organism-based, Macaca mulatta. As to conditions: in vivo.

Each structure is given as a SMILES string.

Broadly, the half-life is the time needed for the level to fall by half in the phase considered. `N=[11C](N)NCCc1ccc(F)c(O)c1` displayed a Kup with Heart of 0.72 mL/min/g. In series [1], this compound gave a half-life of over 73 h. For the same compound, the Drug uptake in [2] is 1.77 % ID/g; with Lung it was 0.56 % ID/g; in the series with Liver it was 1.22 % ID/g; with Spleen, 0.52 % ID/g; in the series with Muscle tissue it was 0.07 % ID/g; with Adrenal medulla, 0.56 % ID/g. The same compound showed a Drug uptake in the series with Blood of 0.08 % ID/g.
For `N=[11C](N)NCCc1cccc(I)c1`, the Kup in the series on Heart turned out to be 1.1 mL/min/g. This compound also had a half-life in series [1] of 2.4 h.
The compound `N=[11C](N)NCCc1cc(O)ccc1F` displayed a Kup in the series on Heart of 0.49 mL/min/g. Moreover, the half-life in series [1] was over 20 h. Further, the Drug uptake is recorded as 1.01 % ID/g in [2]; 0.34 % ID/g in the series with Lung; 0.92 % ID/g in the series on Liver; 0.43 % ID/g in the series on Spleen; 0.06 % ID/g in the series on Muscle tissue; 0.46 % ID/g in the series with Adrenal medulla. Further, in the series on Blood, the Drug uptake stood at 0.07 % ID/g.
For `N=[11C](N)NCCc1ccccc1F`, in the series with Heart, the Kup was determined as 1.76 mL/min/g. Moreover, the half-life in [1] is 2.3 h.
As a reminder, the Kp is tissue or fluid exposure divided by exposure in the circulation. Regarding `C[C@H](N[11CH3])[C@H](O)c1cccc(O)c1`, the results for the Drug uptake in the series on Lung, with Muscle tissue and in the series with Blood were 0.4 % ID/g, 0.17 % ID/g and 0.08 % ID/g, respectively. For the same compound, in series [3], the Kp was found to be 4.5.
As to `N=[11C](N)NCCc1ccc(O)cc1`, in the series on Heart, the Kup came out at 1.64 mL/min/g. The compound also returned a half-life in [1] of over 45 h. Besides, the Drug uptake in series [2] is reported as 3.3 % ID/g; with Lung it was 0.68 % ID/g; with Liver, 0.84 % ID/g; in the series with Spleen, 0.97 % ID/g; with Muscle tissue, 0.14 % ID/g; in the series on Adrenal medulla, 1.17 % ID/g. In addition, the values for the Drug uptake with Blood, in the series with PC-12 [4] and with PC-12 [5] were 0.16 % ID/g, 17 % ID/g and 29 % ID/g, respectively.
On to `N=[11C](N)NCCc1cccc(F)c1`, for which, in the series on Heart, the Kup was 0.24 mL/min/g. Further, the half-life in [1] is 1.9 h.
Regarding `N=[11C](N)NCCc1ccc(F)cc1`, the Kup with Heart was 0.63 mL/min/g. This compound had a half-life in [1] of 4.4 h.
Compound `N=[11C](N)NC[C@H](O)c1ccccc1` registered a Kup in the series with Heart of 0.42 mL/min/g. Moreover, in series [1], the half-life is 22 h. The Drug uptake in series [2] came out at 1.91 % ID/g; in the series on Lung, 0.86 % ID/g; with Liver, 3.91 % ID/g; in the series on Spleen, 0.88 % ID/g; with Muscle tissue, 0.1 % ID/g; in the series on Adrenal medulla, 0.53 % ID/g. For the same compound, the Drug uptake with Blood is reported as 0.09 % ID/g.
`N=[11C](N)NCC(O)c1cccc(O)c1` (centres undefined) yielded a Kup in the series with Heart of 0.3 mL/min/g. The compound also showed a half-life in series [1] of over 152 h. The Drug uptake in series [2] is listed as 1.17 % ID/g; in the series with Lung, 0.75 % ID/g; with Liver, 2.71 % ID/g; in the series on Spleen, 0.63 % ID/g; with Muscle tissue, 0.07 % ID/g; with Adrenal medulla, 0.36 % ID/g. Further, the Drug uptake with Blood is 0.14 % ID/g. In addition, the Ratio with Rhesus monkey [6] came out at 0.6.
In turn, `N=[11C](N)NCCc1cccc(O)c1` registered a Kup in the series on Heart of 1.96 mL/min/g. The compound further showed a half-life in series [1] of over 102 h. The Drug uptake in series [2] is 2.28 % ID/g; with Lung, 0.74 % ID/g; with Liver, 0.89 % ID/g; in the series on Spleen it was 0.63 % ID/g; in the series on Muscle tissue, 0.07 % ID/g; in the series with Adrenal medulla, 0.88 % ID/g. The same compound displayed a Drug uptake in the series with Blood of 0.07 % ID/g. The Kp in [7] worked out at 4.7. Also, the Ratio in the series with Rhesus monkey [8] was 4.4.
For `N=[11C](N)NCCc1ccc(I)cc1`, the Kup in the series on Heart stood at 0.56 mL/min/g. Moreover, in series [1], the half-life was 1.9 h.
Consider `COc1ccc(CCN[11C](=N)N)cc1`, for which, in the series on Heart, the Kup stood at 0.73 mL/min/g. For the same compound, in series [1], the half-life is 2.3 h.
For `[11CH3]NC[C@H](O)c1ccc(O)c(O)c1` [[11C]EPINEPHRINE], the Drug uptake amounted to 2.14 % ID/g in series [2]; 0.39 % ID/g in the series with Lung; 1.95 % ID/g in the series with Liver; 0.64 % ID/g in the series on Spleen; 0.22 % ID/g with Muscle tissue; 0.61 % ID/g with Adrenal medulla. Besides, in the series on Blood, the Drug uptake came to 0.13 % ID/g.
`N=[11C](N)NCCc1ccccc1` [[11C]PHENETHYLGUANIDINE] showed a Kup with Heart of 1.56 mL/min/g. For the same compound, the half-life in [1] is 3.3 h.
